ChEMBL document CHEMBL4513216, “Probing the Open Global Health Chemical Diversity Library for Multistage-Active Starting Points for Next-Generation Antimalarials” (ACS Infect Dis, 2020)

Assay: Toxicity liver stage against HepG2, at 10uM
Format: cell-based
Set-up: test concentration 10 uM, cell line HepG2-A16-CD81EGFP
Conditions: human, HepG2-A16-CD81EGFP cells; read-out: INHIBITION
How it was run: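 Uninfected HepG2-A16-CD81EGFP cells, 3 × 10^3 per well, 1536-well, plated on prespotted compound at 10 μM final, parasite-free screening media added to match infected plates; puromycin 10 μM positive, DMSO 0.5% negative; run in parallel with 48 h PbLuc assay at 37 °C, 5% CO2; viability by CellTiter-Glo luminescence, normalized to controls.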

Structure (SMILES)	cytotoxicity at 10 µM [%]
CCCS(=O)(=O)NCc1cccnc1OCC	-7.87
O=C(CN(Cc1ccccc1)CC1CCOCC1)Nc1nccs1	-13.5
CCOc1ncccc1NC(=O)c1cc(C)c(C)s1	-2.96
O=C(NC1CC1)N1C[C@@H]2CCN(C(=O)c3cscn3)[C@@H]2C1	-0.025
Cc1nnc([C@@]23CCO[C@@H]2CCN(Cc2cccc4ccccc24)C3)o1	-103
O=C(c1ncccn1)N1C[C@@H]2CN(Cc3cccnc3)CCO[C@@H]2C1	7.67
Cc1ccc2c(c1)SCC(=O)N2CC(=O)N1CCCC1c1cc(C)on1 (centres undefined)	1.28
CSCC(=O)N1C[C@H](c2ccc(C)o2)[C@@H](N)C1	6.6
CCOc1ccc2[nH]c(=O)c(CN3CCC(N4CCCC4)CC3)cc2c1	-7.83
CCC1CN(Cc2nnc(C3CC3)o2)CCC(=O)N1Cc1ccccc1 (centres undefined)	0.0723
O=C(NCCSc1ccccc1)[C@H]1CNC[C@@H](C(=O)N2CCOCC2)C1	-3.03
O=C(O)C1CN(Cc2cccc(-c3ccccn3)c2)CCO1 (centres undefined)	-10.5
COc1nc2ccccc2cc1C1CC(=O)Nc2n[nH]c(C3CCC3)c21 (centres undefined)	-13.5
CCN1CCC(NN2CCN(C)CC2)CC1	0.935
CCc1nccn1CCCNC(=O)c1cnn(-c2ccccc2OC)c1	-17.1
CCCc1ccc(CN2CCC3(CCC(=O)N(CCO)C3)CC2)o1	-6.29
CCC(=O)N1CCCC(C(=O)N2CCN(c3cnn(C)c(=O)c3)CC2)C1 (centres undefined)	3.98
O=C(c1cccc(Cl)c1F)N1CCOC2(CNCCOC2)C1 (centres undefined)	-2.06
CN(Cc1ccccc1Cl)C(=O)c1cc(CN2CCC(O)CC2)on1	0.0227
Cc1ccc2nc(C3CCCN3Cc3nnc(C)s3)[nH]c2c1 (centres undefined)	-2.82
Cc1cncc(C(=O)N2CCC(Cn3cc(-c4ccsc4)nn3)CC2)c1	-6.69
CCCc1nc(C)cc(N2CCC3(CCC(=O)N(CC4CC4)C3)CC2)n1	14.9
NC(=O)C1CCN(C(=O)c2ccn(-c3cccc(Cl)c3)n2)C1 (centres undefined)	-0.433
Cc1ccc(C(=O)NS(=O)(=O)c2cc(F)ccc2F)c(=O)[nH]1	-1.73
O=C(NCCn1ccnc1)N1CCCC1c1ccc2c(c1)OCCO2 (centres undefined)	-8.16
COCc1ccccc1CNC(=O)CN1CCCC1c1noc(C)n1 (centres undefined)	1.13
CCn1ccnc1CN1CCN(CCC(=O)NC2CCCCC2)CC1	-12.3

Structure (SMILES)	cytotoxicity at 10 µM [%]
COc1c(C)cnc(CN2CCCC(Cn3nc(C)nc3C)C2)c1C (centres undefined)	2.37
Cc1n[nH]c(C2CN(C(=O)c3cc4c(s3)CCCC4)CCO2)n1 (centres undefined)	-14.9
Cc1cc(C(=O)N2CCN(Cc3ccsc3)CC2)c(C)n1C1CC1	-1.94
Cc1ccc(CNC(=O)CN2CCCCC2Cn2cncn2)s1 (centres undefined)	1.8
Cn1cnc2c1CCN(CCCS(=O)(=O)c1ccccc1)C2	-7.54
Cc1cnn(CC2CN(CCc3cccs3)CCO2)c1 (centres undefined)	-14.2
Cc1cc(C)n(CC2CN(CC(=O)NCc3ccccn3)CCO2)n1 (centres undefined)	-5.07
CS(=O)(=O)c1ccc(CNC(=O)N2CCC(c3ccccc3)CC2)cc1	-0.884
Cc1cnn(CC(C)NCc2ccc(-n3cccn3)cc2)c1 (centres undefined)	1.44
Cc1ccc(C(=O)NC2CCN(C(=O)Nc3ccccn3)CC2)o1	4.86
CCc1ccc(C(=O)N2CCCC(c3noc(CC)n3)C2)o1 (centres undefined)	-3.97
Cc1c(C(=O)N2CCOCC2)n(C)c2ccc(Cl)cc12	-0.244
CCNC(=O)[C@@H]1CCCN1[C@@H](C(=O)NC)c1ccccc1	7.77
Cc1ccc2c(n1)N(CCn1cccn1)CCN(C(=O)CC1CC1)C2	-5.58
Cc1noc(C)c1CN1C[C@H](OCC2CC2)[C@H]2OCCC[C@H]21	-14.9
COCCNC(=O)[C@H]1C[C@@H]2CCN(Cc3ccncc3)C[C@H]2O1	2.6
Cc1cccc(S(=O)(=O)N2CC[C@H]3CO[C@H](CN(C)C)[C@H]3C2)c1	-92.1
O=C([C@@H]1C[C@H]2[C@H](CCN2Cc2nccs2)O1)N1CCOCC1	-8.66
COCCN1C[C@@H]2CN(Cc3cccc(F)c3)CCC[C@]2(C(=O)O)C1	0.928
O=C([C@H]1CC[C@@H]2[C@@H](CCN2Cc2nccs2)O1)N1CCOCC1	-0.891
CN1CCC(c2nnc3ccc(C(=O)NC4CCCC4)cn23)C1 (centres undefined)	-1.37
COCC1CC2(CCN(Cc3ccoc3)CC2)CN1C(C)C (centres undefined)	0.803
O=C(NC1CCCC1)[C@H]1C[C@H]2OCC[C@H]2N(Cc2ccoc2)C1	-77.3
CNC(=O)[C@@H](c1ccccc1)N1CCC[C@H]1C(=O)NCc1cccnc1	2.38
c1csc(CN2CCCn3cnc(COCC4CC4)c3C2)c1	-74.6
COCCOCC1(CNCc2ccc(OC)cc2)C[C@@H](O)[C@@H](O)C1 (some centres undefined)	-7.46
Cc1cc(C(=O)NC2CCC3(CCC(=O)N3CC3CC3)CC2)no1 (centres undefined)	-0.39
